Experimental data published in ChEMBL document CHEMBL3351960, “Lumazine peptides penilumamides B-D and the cyclic pentapeptide asperpeptide A from a gorgonian-derived Aspergillus sp. fungus” (2014).
≈ marks a conversion by molar mass, not a printed value. Calls of active or inactive are those of the source. The calls are words filed in the database; no cut-off is given here. *1 amine or outer side, *2 acyl side, *3 side chain or, on linkers, in order; H or OH if unused. Where a SMILES comes first, the peptide text is derived from it. [ ]: non-standard residue; d: D form. X1 = O=C(c1cc(O)ccc1N[*:1])[*:2]

How the values were obtained:
[1] = tested on: Respiratory syncytial virus; assay: Antiviral activity against respiratory syncytial virus; type: functional, organism-based
Procedure, shortened: (§1)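 Tested against RSV and HSV-1 by established procedures, with ribavirin as positive control.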

HCT-116 = assay: Cytotoxicity against human HCT116 cells by SRB assay; type: functional, cell-based
Procedure, shortened: (§2)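 A549 lung carcinoma, HCT-116 colorectal cancer and HeLa cervical carcinoma cells were scored by sulforhodamine B assay, with adriamycin as positive control.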

Kocuria rhizophila = assay: Antibacterial activity against Kocuria rhizophila; type: functional, organism-based
Procedure, shortened: (§3)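 Run by a previously published antibacterial method against a 10-strain panel, with ciprofloxacin as positive control.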

Human alphaherpesvirus 1 = assay: Antiviral activity against HSV1; type: functional, organism-based; procedure, shortened: as §1
Acetylcholinesterase = assay: Inhibition of AChE (unknown origin) by Ellman's method; conditions: Homo sapiens
[2] = tested on: Staphylococcus epidermidis; assay: Antibacterial activity against Staphylococcus epidermidis; type: functional; procedure, shortened: as §3
Vibrio parahaemolyticus = assay: Antibacterial activity against Vibrio parahaemolyticus; type: functional, organism-based; procedure, shortened: as §3
Nocardia brasiliensis = assay: Antibacterial activity against Nocardia brasiliensis; type: functional, organism-based; procedure, shortened: as §3
Pseudomonas putida = assay: Antibacterial activity against Pseudomonas putida; type: functional, organism-based; procedure, shortened: as §3
Escherichia coli = assay: Antibacterial activity against Escherichia coli; type: functional, organism-based; procedure, shortened: as §3
A549 = assay: Cytotoxicity against human A549 cells by SRB assay; type: functional, cell-based; procedure, shortened: as §2
HL-60 = assay: Cytotoxicity against human HL60 cells by MTT assay; type: functional, cell-based
Procedure, shortened: (§4)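 K562 erythroleukemia and HL-60 promyelocytic leukemia cells were scored by MTT method, with adriamycin as positive control.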

Staphylococcus aureus = assay: Antibacterial activity against Staphylococcus aureus; type: functional, organism-based; procedure, shortened: as §3
Salmonella enterica = assay: Antibacterial activity against Salmonella enterica; type: functional, organism-based; procedure, shortened: as §3
K562 = assay: Cytotoxicity against human K562 cells by MTT assay; type: functional, cell-based; procedure, shortened: as §4
Pseudomonas aeruginosa = assay: Antibacterial activity against Pseudomonas aeruginosa; type: functional, organism-based; procedure, shortened: as §3
HeLa = assay: Cytotoxicity against human HeLa cells by SRB assay; type: functional, cell-based; procedure, shortened: as §2
Bacillus cereus = assay: Antibacterial activity against Bacillus cereus; type: functional; procedure, shortened: as §3

COC(=O)c1ccccc1NC(=O)[C@H](CCS(C)(=O)=O)NC(=O)c1cnc2c(n1)c(=O)n(C)c(=O)n2C
Activity [1]: inactive
Activity (HCT-116): inactive
Activity (Kocuria rhizophila): inactive
Activity (Human alphaherpesvirus 1): inactive
inhibition (Acetylcholinesterase): inactive
Activity [2]: inactive
Activity (Vibrio parahaemolyticus): inactive
Activity (Nocardia brasiliensis): inactive
Activity (Pseudomonas putida): inactive
Activity (Escherichia coli): inactive
Activity (A549): inactive
Activity (HL-60): inactive
Activity (Staphylococcus aureus): inactive
Activity (Salmonella enterica): inactive
Activity (K562): inactive
Activity (Pseudomonas aeruginosa): inactive
Activity (HeLa): inactive
Activity (Bacillus cereus): inactive

COC(=O)c1ccccc1NC(=O)[C@H](CCSC)NC(=O)c1cnc2c(n1)c(=O)n(C)c(=O)n2C
Activity [1]: inactive
Activity (HCT-116): inactive
Activity (Kocuria rhizophila): inactive
Activity (Human alphaherpesvirus 1): inactive
inhibition (Acetylcholinesterase): inactive
Activity [2]: inactive
Activity (Vibrio parahaemolyticus): inactive
Activity (Nocardia brasiliensis): inactive
Activity (Pseudomonas putida): inactive
Activity (Escherichia coli): inactive
Activity (A549): inactive
Activity (HL-60): inactive
Activity (Staphylococcus aureus): inactive
Activity (Salmonella enterica): inactive
Activity (K562): inactive
Activity (Pseudomonas aeruginosa): inactive
Activity (HeLa): inactive
Activity (Bacillus cereus): inactive

C[C@@H]1NC(=O)[C@H](Cc2ccc(O)cc2)NC(=O)c2cc(O)ccc2NC(=O)[C@@H]2CCCN2C(=O)[C@H](C)NC1=O (cyclo(AAP[X1]Y))
MIC [2]: 12.5 µM (≈ 6.72 µg/mL)
MIC (Bacillus cereus): 12.5 µM (≈ 6.72 µg/mL)

C[C@H](NC(=O)c1cnc2c(n1)c(=O)n(C)c(=O)n2C)C(=O)Nc1ccccc1C(N)=O
Activity [1]: inactive
Activity (HCT-116): inactive
Activity (Kocuria rhizophila): inactive
Activity (Human alphaherpesvirus 1): inactive
inhibition (Acetylcholinesterase): inactive
Activity [2]: inactive
Activity (Vibrio parahaemolyticus): inactive
Activity (Nocardia brasiliensis): inactive
Activity (Pseudomonas putida): inactive
Activity (Escherichia coli): inactive
Activity (A549): inactive
Activity (HL-60): inactive
Activity (Staphylococcus aureus): inactive
Activity (Salmonella enterica): inactive
Activity (K562): inactive
Activity (Pseudomonas aeruginosa): inactive
Activity (HeLa): inactive
Activity (Bacillus cereus): inactive

COC(=O)c1ccccc1NC(=O)[C@H](CC[S+](C)[O-])NC(=O)c1cnc2c(n1)c(=O)n(C)c(=O)n2C (some centres undefined)
Activity [1]: inactive
Activity (HCT-116): inactive
Activity (Kocuria rhizophila): inactive
Activity (Human alphaherpesvirus 1): inactive
inhibition (Acetylcholinesterase): inactive
Activity [2]: inactive
Activity (Vibrio parahaemolyticus): inactive
Activity (Nocardia brasiliensis): inactive
Activity (Pseudomonas putida): inactive
Activity (Escherichia coli): inactive
Activity (A549): inactive
Activity (HL-60): inactive
Activity (Staphylococcus aureus): inactive
Activity (Salmonella enterica): inactive
Activity (K562): inactive
Activity (Pseudomonas aeruginosa): inactive
Activity (HeLa): inactive
Activity (Bacillus cereus): inactive
